Laboratory results published in ChEMBL document CHEMBL4041511, “Synthesis of coumaperine derivatives: Their NF-κB inhibitory effect, inhibition of cell migration and their cytotoxic activity” (Eur J Med Chem, 2017).
Values after ≈ are worked out from the molar mass of the structure shown. Active and inactive are the calls of the source. The calls are words filed in the database; no cut-off is given here.

How the values were obtained:
Homo sapiens [1] = organism: Homo sapiens; experiment: Inhibition of NF-kappaB in human L428 cells at 40 ug/ml after 2 hrs by luciferase reporter gene assay relative to control; type: cell-based
Summary of the method: (§1)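 L428 cells stably carrying NF-κB-luciferase reporter (kept in 500 µg/ml G418), 10⁶ per well in 1 ml medium with DMSO solvent and compound (10-50 μg/ml) for 2 h, triplicate wells. Lysates assayed for luciferase, luminescence normalized to Bradford protein. Solvent control = 100%; Nuphar extract positive control; mean and SD of three independent experiments.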

Homo sapiens [2] = organism: Homo sapiens; experiment: Inhibition of NF-kappaB in human L428 cells after 2 hrs by luciferase reporter gene assay; type: cell-based; summary of the method: as §1
Homo sapiens [3] = organism: Homo sapiens; experiment: Inhibition of NF-kappaB in human L428 cells at 30 ug/ml after 2 hrs by luciferase reporter gene assay relative to control; type: cell-based; summary of the method: as §1
Homo sapiens [4] = organism: Homo sapiens; experiment: Inhibition of NF-kappaB in human L428 cells at 10 ug/ml after 2 hrs by luciferase reporter gene assay relative to control; type: cell-based; summary of the method: as §1
Homo sapiens [5] = organism: Homo sapiens; experiment: Inhibition of NF-kappaB in human L428 cells at 20 ug/ml after 2 hrs by luciferase reporter gene assay relative to control; type: cell-based; summary of the method: as §1
Homo sapiens [6] = organism: Homo sapiens; experiment: Inhibition of NF-kappaB in human L428 cells at 50 ug/ml after 2 hrs by luciferase reporter gene assay relative to control; type: cell-based; summary of the method: as §1
L-428 [7] = experiment: Inhibition of NFkappaB p65 subunit expression in nuclear fractions of human L428 cells after 2 hrs by Western method; type: functional, cell-based
Summary of the method: (§2)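 10 x 10^6 L428 cells per sample exposed 2 h to various concentrations or DMSO. Cytosolic and nuclear fractions prepared by hypotonic lysis, needle shearing and high-salt nuclear extraction. 40 µg protein (Bradford) run on 10% SDS-PAGE, immunoblotted for p50, p65, RelB; β-actin and Lamin B loading controls; ECL detection. At least three independent experiments.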

L-428 [8] = experiment: Inhibition of NFkappaB p50 subunit expression in nuclear fractions of human L428 cells after 2 hrs by Western method; type: functional, cell-based; summary of the method: as §2
A549 [9] = experiment: Cytotoxicity against human A549 cells assessed as reduction in cell viability after 48 hrs by XTT assay; type: functional, cell-based; settings: A549, 48 h
Summary of the method: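 A549 cells (DMEM, 10% heat-inactivated FBS, L-glutamine, Pen-Strep), 3 x 10^4 per well, left 24 h to form monolayer, then exposed to graded concentrations for 48 h in triplicate. XTT added, further 4 h at 37 °C, absorbance at 450 nm. Untreated control = 100% survival; mean and SD of three independent experiments.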

[10] = target: Transcription factor p65 (Homo sapiens) (UniProt Q04206); experiment: Inhibition of NFkappaB p65 subunit in human L428 cells assessed as depletion of p65 subunit from nucleus after 2 hrs by DAPI staining based confocal microscopic method; type: cell-based
Summary of the method: (§3)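 L428 cells incubated 2 h at 37 °C with compound at 10 or 30 μg/ml, cytocentrifuged (900 rpm, 5 min), fixed in 8% formalin 20 min. Separate staining with anti-p65 or anti-p50 plus fluorescent secondary antibodies; nuclei stained with DAPI. Nuclear localization imaged by confocal microscopy.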

L-428 [11] = experiment: Cytotoxicity against human L428 cells assessed as reduction in cell viability after 48 hrs by XTT assay; type: functional, cell-based; settings: for IC50: L-428, 48 h
Summary of the method: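 L428 Hodgkin's lymphoma cells (RPMI 1640; lack IκBα, constitutive NF-κB), 3 x 10^4 per well in 200 µl, treated with graded concentrations for 48 h at 37 °C in triplicate. XTT added for 4 h at 37 °C, absorbance read at 450 nm. Control = 100% survival; mean and SD of three independent experiments.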

Homo sapiens [12] = organism: Homo sapiens; experiment: Inhibition of NFkappaB p50 subunit in human L428 cells assessed as depletion of […] subunit from nucleus after 2 hrs by DAPI staining based confocal microscopic method; type: cell-based; summary of the method: as §3
L-428 [13] = experiment: Inhibition of NFkappaB p65 subunit expression in cytosolic fractions of human L428 cells after 2 hrs by Western method; type: functional, cell-based; summary of the method: as §2
A549 [14] = experiment: Anti-migratory activity against human A549 cells assessed as reduction in wound closure at 5 ug/ml after 48 hrs by wound scratch assay; type: functional, cell-based
Summary of the method: (§4)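 A549 cells seeded in 6-well plates without compound; after monolayer formed (24 h), compound or DMSO vehicle added and monolayer scratched. Wound closure recorded after 48 h; concentrations 2-10 μg/ml. Representative of three independent experiments.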

L-428 [15] = experiment: Inhibition of NFkappaB p50 subunit expression in cytosolic fractions of human L428 cells after 2 hrs by Western method; type: functional, cell-based; summary of the method: as §2
L-428 [16] = experiment: Inhibition of RelB protein expression in cytosolic fractions of human L428 cells at 5 to 30 ug/ml after 2 hrs by Western method; type: functional, cell-based; summary of the method: as §2
L-428 [17] = experiment: Inhibition of RelB protein expression in nuclear fractions of human L428 cells at 5 to 30 ug/ml after 2 hrs by Western method; type: functional, cell-based; summary of the method: as §2
L-428 [18] = experiment: Inhibition of RelB protein expression in nuclear fractions of human L428 cells at 10 to 40 ug/ml after 2 hrs by Western method; type: functional, cell-based; summary of the method: as §2
L-428 [19] = experiment: Inhibition of RelB protein expression in cytosolic fractions of human L428 cells at 10 to 40 ug/ml after 2 hrs by Western method; type: functional, cell-based; summary of the method: as §2
A549 [20] = experiment: Anti-migratory activity against human A549 cells assessed as reduction in wound closure at 10 ug/ml after 48 hrs by wound scratch assay; type: functional, cell-based; summary of the method: as §4
L-428 [21] = experiment: Inhibition of NFkappaB p50 subunit expression in cytosolic fractions of human L428 cells at 10 to 40 ug/ml after 2 hrs by Western method; type: functional, cell-based; summary of the method: as §2
L-428 [22] = experiment: Inhibition of NFkappaB p50 subunit expression in nuclear fractions of human L428 cells at 10 to 40 ug/ml after 2 hrs by Western method; type: functional, cell-based; summary of the method: as §2
L-428 [23] = experiment: Inhibition of NFkappaB p65 subunit expression in cytosolic fractions of human L428 cells at 10 to 40 ug/ml after 2 hrs by Western method; type: functional, cell-based; summary of the method: as §2
L-428 [24] = experiment: Inhibition of NFkappaB p65 subunit expression in nuclear fractions of human L428 cells at 10 to 40 ug/ml after 2 hrs by Western method; type: functional, cell-based; summary of the method: as §2
Homo sapiens [25] = organism: Homo sapiens; experiment: Inhibition of IL-1beta-induced NFkappaB activation in human OA chondrocytes at 100 ug/ml after 24 hrs by luciferase reporter gene assay relative to control; type: cell-based
Mus musculus = organism: Mus musculus; experiment: Inhibition of LPS-induced NFkappaB activation in mouse RAW264.7 cells at 100 ug/ml after 24 hrs by luciferase reporter gene assay relative to control; type: cell-based

Chain of Transcription factor p65 (Homo sapiens) (Q04206 whole entry): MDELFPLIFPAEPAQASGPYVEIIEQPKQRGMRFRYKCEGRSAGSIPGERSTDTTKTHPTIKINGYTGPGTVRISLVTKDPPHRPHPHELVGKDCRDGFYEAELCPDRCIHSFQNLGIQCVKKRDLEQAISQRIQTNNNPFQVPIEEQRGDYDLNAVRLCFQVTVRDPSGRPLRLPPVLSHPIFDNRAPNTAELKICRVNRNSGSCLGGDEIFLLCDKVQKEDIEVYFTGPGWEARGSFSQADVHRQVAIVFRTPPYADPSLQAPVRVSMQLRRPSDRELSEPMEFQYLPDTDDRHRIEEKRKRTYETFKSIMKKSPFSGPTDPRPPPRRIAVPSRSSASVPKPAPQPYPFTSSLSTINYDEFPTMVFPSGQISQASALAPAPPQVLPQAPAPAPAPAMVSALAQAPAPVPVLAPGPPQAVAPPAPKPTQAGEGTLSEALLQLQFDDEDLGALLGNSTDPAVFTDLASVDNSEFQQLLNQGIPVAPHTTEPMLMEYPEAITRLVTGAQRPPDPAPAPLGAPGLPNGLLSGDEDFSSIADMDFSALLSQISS

SMILES	inhibition (Homo sapiens [1]) [%]	inhibition (Homo sapiens [2])	inhibition (Homo sapiens [3]) [%]	inhibition (Homo sapiens [4]) [%]	inhibition (Homo sapiens [5]) [%]	inhibition (Homo sapiens [6]) [%]	other results
O=C(/C=C/C=C/C=C/c1ccc2c(c1)OCO2)N1CCCCC1	71	Dose-dependent effect	65.8	34	56.6	71.2	–
COc1cc(/C=C/C=C/C(=O)N2CCCCC2)cc(OC)c1OC	56.9	Dose-dependent effect	53.1	34.1	44.6	59.8	–
O=C(/C=C/C=C/c1ccc(O)cc1)N1CCCCC1	91.5	Dose-dependent effect	89.8	68.4	79.6	92.2	–
CN(C)c1ccc(/C=C/C=C/C=C/C(=O)N2CCCCC2)cc1	57.2	Dose-dependent effect	56.8	37.2	56.2	59.9	–
COc1ccc(/C=C/C=C/C(=O)N2CCCCC2)cc1OC	78.9	Dose-dependent effect	73.9	43.4	67.5	80.1	–
O=C(/C=C/C=C/c1ccccc1)N1CCCCC1	85.9	Dose-dependent effect	82.2	71.9	73.9	88.2	inhibition (L-428 [7]): Dose-dependent effect; inhibition (L-428 [8]): Dose-dependent effect; IC50 (A549 [9]): 57.1 µg/mL (≈ 237 µM); inhibition [10]: Dose-dependent effect; Activity (L-428 [11]): Dose-dependent effect; IC50 (L-428 [11]): 43.2 µg/mL (≈ 179 µM); inhibition (Homo sapiens [12]): Dose-dependent effect; inhibition (L-428 [13]): Dose-dependent effect; Activity (A549 [14]): Active; inhibition (L-428 [15]): Dose-dependent effect; inhibition (L-428 [16]): inactive; inhibition (L-428 [17]): inactive
CN(C)c1ccc(/C=C/C=C/C(=O)N2CCCCC2)cc1	97.7	Dose-dependent effect	97.3	95.5	96.6	97.9	inhibition (L-428 [18]): inactive; inhibition (L-428 [19]): inactive; Activity (A549 [20]): Active; IC50 (A549 [9]): 69.1 µg/mL (≈ 243 µM); Activity (L-428 [11]): Dose-dependent effect; IC50 (L-428 [11]): 0.39 µg/mL (≈ 1.37 µM); inhibition (L-428 [21]): inactive; inhibition (L-428 [22]): inactive; inhibition (L-428 [23]): inactive; inhibition (L-428 [24]): inactive
COc1ccc(/C=C/C=C/C=C/C(=O)N2CCCCC2)cc1	50.7	Dose-dependent effect	44.8	26.4	34	51.8	–
O=C(/C=C/C=C/c1ccc2c(c1)OCO2)N1CCCCC1	86.6	Dose-dependent effect	85.1	67.3	67.5	90.2	inhibition (Homo sapiens [25]): 90%; inhibition (Mus musculus): 75%
CC(=O)Oc1ccc(/C=C/C=C/C(=O)N2CCCCC2)cc1	78.1	Dose-dependent effect	75.3	70.3	71.4	80.1	–
COc1ccc(/C=C/C=C/C(=O)N2CCCCC2)cc1	86.9	Dose-dependent effect	77.2	69.7	76.3	89.9	inhibition (L-428 [18]): inactive; inhibition (L-428 [7]): Dose-dependent effect; inhibition (L-428 [8]): Dose-dependent effect; inhibition (L-428 [19]): inactive; IC50 (A549 [9]): 63.2 µg/mL (≈ 233 µM); inhibition [10]: Dose-dependent effect; Activity (L-428 [11]): Dose-dependent effect; IC50 (L-428 [11]): 16.8 µg/mL (≈ 62.1 µM); inhibition (Homo sapiens [12]): Dose-dependent effect; inhibition (L-428 [13]): Dose-dependent effect; Activity (A549 [14]): Active; inhibition (L-428 [15]): Dose-dependent effect
COc1ccc(/C=C/C=C/C(=O)N2CCCCC2)c(OC)c1OC	59.8	Dose-dependent effect	59.2	39.2	52.9	62.9	–
O=C(/C=C/C=C/c1ccc(OC2CCCC2)cc1)N1CCCCC1	69.7	Dose-dependent effect	63.2	57.6	61.7	72.2	–
